The values below come from the RNAGym collection of RNA variant scans (doi:10.1101/gad.245936.114).

To fix the notation:
B1: tRNA (parent)
chain: CUCUCGGUAGCCAAGUUGGUUUAAGGCGCAAGACUUUAAUUUAUCACUACGAAAUCUUGAGAUCGGGCGUUCGACUCGCCCCCGGGAGAUUUUUUCCUCGAGCAA

Fewer inactive variants are shown than the library holds.

This data set covers variants of B1. In words: nonsense suppression (GFP-seq) (ratio to wild type); higher = more function; SUP4oc tRNA, yeast GFP reporter sort-seq. A digest of the protocol: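 Yeast were grown in raffinose/galactose medium with 80 mg/L adenine, each strain bearing a genome-integrated ochre-suppressor tRNA variant from a ~3% random-mutation library, a galactose-driven GFP ochre reporter, and RFP. After sorting into GFP/RFP bins, every bin was sequenced on an Illumina platform at phred ≥30. The GFPSEQ value, a measure of nonsense suppression, is the weighted bin median GFP/RFP relative to the unmutated parent tRNA, using each variant's estimated cell share per bin as the weight. Only variants with ≥100 reads and ≥30 cells were included.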
In the case of CUCUCGGUAGCCAAGUUGGUGUAAGGCGCAAGACUUUAAUUUAUCACUACGAAAUCUUGAGAUCAGGCGUUCGACUCGCCCCCGGGAGAUUUUUUCCUCGAGCAA, the nonsense suppression is 0.0483. In the case of CUCUCGGUAGCCAAGUUGGUUAAAUGCGCAAGACUUUAAUUUAUCACUACGAAAUCUUGAGAUCGGGCGUUCGACUCGCCCCCGGGAGAUUUUUUCCUCGAGCAA it was 0.0283.

Turning to CUCUCGGUAGCCAAGUUGGUGUAAGGCGCAAGACUUUAAUUUAUCACUACGAAAUCUUGAGAUCGGGCGUUCGACCCGCCCCCGGGAGAUUUUUUCCUCGAGCAA, the nonsense suppression is 0.861. For the variant CUCUCGGUAGCCAAGUUGGUGUAAGGCGCAAGACUUUAAUUUAUCACUACGAAAUCGUGAGAUCGGGCGUUCGACUCGCCCCCGGGAGAUUUUUUCCUCGAGCAA, the nonsense suppression is not above 0.026.

On to CUCUCGGUAGCCAAGUUGGUGUAAGGCACAGGACUUUAAUUUAUCACUACGAAAUCUUGAGAUCGGGCGUUCGACUCGCCCCCGGGAGAUUUUUUCCUCGAGCAA, for which the nonsense suppression is 0.266. To CUCUCGGUAGCCAAGUUGGUGUAAGGCGCAAGACUUUAAUUUAUCACUACGAAAUCUUGAGAUCGGGCGUUCGACUCGCCCCCGAGAGAUUUUUUCCUCGAGCAA belongs 1.08.

On to CUCUCGGUAGCCAAGUUGGUUAAAGGCGCAAGUCUUUAAUUUAUCACUACGAAAUCUUGAGAUCGGGCGUUCGACUCGCCCCCGGGAGCUUUUUUCCUCGAGCAA, for which the nonsense suppression is not above 0.026.

For the variant CUCUCGGUAGCCAAGUUGGUUAAAGGCGCAAGACUUUAAUUUAUCACUACGAAAUCUUGAGAUCGGGCGUUCGAAUCGCCCCCGGGAGCUUUUUUCCUCGAGCAA, the nonsense suppression is not above 0.026. In the case of CUCUCGGUAGCCAAGUUGGUUAAAGGCGCAAGACUUUAAUUUAUCACUACGAAAUCUUGAGAUCGGGCGUUCGACUCGCCCCCGGGGGAUUUUUUCCUCGAGCAA it was 0.501; in that of CUCUCGGUAGCCAAGUUGGUGUAAGGCGCAAGACUUUAAUUUAUCACUACGAAAUCUUGAGAACGGGCGUUCGACUCGCCCCCGGGAGAUUUUUUCCUCGAGCAA, 0.636. To CUCUCGGUAGCCAAGUUGGUGUAAGGCGCAAGACUUUAAUUUAUCACUACGAAAUCUUGAGAGCGGGCGUUCGACUCGCCCCCGGGAGAUUUUUUCCUCGAGCAA belongs 0.0367; to CUCUCGGUAGCCAAGUUGGUGGAAGGCACAAGACUUUAAUUUAUCACUACGAAAUCUUGAGAUCGGGCGUUCGACUCGCCCCCGGGAGAUUUUUUCCUCGAGCAA, 0.206.

Turning to CUCUCGGUAGCCAAGUUGGUGUAAGGCGCAAGACUUUAAUUUAUCACUACGAAAUCUUGAGAUCGGGCGUUCGACUCGACCCCGGGAGAUUUUUUCCUCGAGCAA, the nonsense suppression was not above 0.026. On to CUCUCGGUAGCCAAGUUGGUUAAAGGCGCAAGACUUUAAUUUAUCACUACGAAAUCUUGAGAUCGGGCGUUCGACACGCCCCCGGGAGAUUUUUUCCUCGAGCAA, for which the nonsense suppression was 0.0747. In the case of CUCUCGGUAGCCAAGUUGGUUAAAGGCGCAAGACUUUAAUUUAUCACUACGAAAUCUUGAGAUCGGGCGUUCGACCCGCCCCCGGGAGAUUUUUUCCUCGAGCAA it was 0.967.

As to CUCUCGGUAGCCAAGUUGGUGCAAGGCGCAAGACUUUAAUUUAUCACUACGAAAUCUUGAGAUCGGGCGUUCGACUCGCCCUCGGGAGAUUUUUUCCUCGAGCAA, the nonsense suppression is 0.199. As for CUCUCGGUAGCCAAGUUGGUUAAAGGCGCAAGACUUUAAUUUAUCACUACGAAAUCUUGAGAUCGGGCGUUCGACUCACCCCCGGGAGAUUUUUUCCUCGAGCAA, the nonsense suppression came to 0.283. To CUCUCGGUAGCCAAGUUGGUUAAAGGCGCAAGACUUUAAUUUAUCACUACGAAACCUUGAGAUCGGGCGUUCGACUCGCCCCCGGGAGAUUUUUUCCUCGAGCAA belongs 0.377; to CUCUCGGUAGCCAAGUUGGUGUAAGGCGCAAGACUUUAAUUUAUCACUACGAAAUCUUGAGAUCGGGCGUUCGACUCGCCCCUGGGAGAUUUUUUCCUCGAGCAA, 0.0839; to CUCUCGGUAGCCAAGUUGGUUAAAGGCGCAGGACUUUAAUUUAUCACUACGAAAUCUUGAGAUCGGGCGUUCGACUCGCCCCCGGGAGAUUUUUUCCUCGAGCAA, 1.05. In the case of CUCUCGGUAGCCAAGUUGGUGUAAGGCGCAAGACUUUAAUUUAUCACUACGAAAUCUUGAGAUCGGGCGCUCGACUCGCCCCCGGGAGAUUUUUUCCUCGAGCAA it was not above 0.026; in that of CUCUCGGUAGCCAAGUUGGUGUAAGGCACAAGACUUUAAUUUAUCACUACGAAAUCUUGAGAUCGGGCGUUCGACUCGCCCCCGGGAGAUUUUUUCCUCGAGCAA, 1.14; in that of CUCUCGGUAGCCAAGUUGGUGUAAGGCCCAAGACUUUAAUUUAUCACUACGAAAUCUUGAGAUCGGGCGUUCGACUCGCCCCCGGGAGAUUUUUUCCUCGAGCAA, 0.211. In the case of CUCUCGGUAGCCAAGUUGGUUAAAGGCACAAGACUUUAAUUUAUCACUACGAAAUCUUGAGAUCGGGCGUUCGACUCGCCCCCGGGAGAUUUUUUCCUCGAGCAA, the nonsense suppression amounted to 1.14.

CUCUCGGUAGCCAAGUUGGUGUAAGGCGCAAGACUUUAAUUUAUCACUACGAAACCUUGAGAUCGGGCGUUCGACUCGCCCCCGGGAGAUUUUUUCCUCGAGCAA: the nonsense suppression came to 0.208. In the case of CUCUCGGUAGCCAAGUUGGUGUAAGGCGCAAGACUUUAAUUUAUCACUACGAAAUCUUGAUAUCGGGCGUUCGACUCGCCCCCGGGAGAUUUUUUCCUCGAGCAA it was 0.554.

In the case of CUCUCGGUAGCCAAGUUGGUGUAAGGCGCAAGACUUUAAUUUAUCACUACGAAAUCUUGACAUCGGGCGUUCGACUCGCCCCCGGGAGAUUUUUUCCUCGAGCAA, the nonsense suppression worked out at 0.105. As to CUCUCGGUAGCCAAGUUGGUGUAAGGCGCAAGACUUUAAUUUAUCACUACGAAAUCUUGAAAUCGGGCGUUCGACUCGCCCCCGGGAGAUUUUUUCCUCGAGCAA, the nonsense suppression amounted to 0.237. Take CUCUCGGUAGCCAAGUUGGUUAAAGGCUCAAGACUUUAAUUUAUCACUACGAAUUCUUGAGAUCGGGCGGUCGACUCGCCCCCGGGCGAUUUUUUCCUCGAGCAA: the nonsense suppression was not above 0.026. For the variant CUCUCGGUAGCCAAGUUGGUUACAGGCGCAAGACUUUAAUUUAUCACUACGAAAUCUUGAGAUCGGGCGUUCGACUCGCCCCCGGGAGAUUUUUUCCUCGAGCAA, the nonsense suppression was 0.153. As for CUCUCGGUAGCCAAGUUGGUGUAAGGCGCAAGACUUUAAUUUAUCACUACGAAAUCUUGAGAUCGGGCGUCCGACUCGCCCCCGGGAGAUUUUUUCCUCGAGCAA, the nonsense suppression was 0.0265. On to CUCUCGGUAGCCAAGUUGGUUAACGGCGCAAGACUUUAAUUUAUCACUACGAAAUCUUGAGAUCGGGUGUUCGACUCGCCCCCGGGAGAUUUUUUCCUCGAGCAA, for which the nonsense suppression came to 0.215. To CUCUCGGUAGCCAAGUUGGUUAAAGGCGCGAGACUUUAAUUUAUCACUACGAAAUCUUGAGAUCGGGCGUUCGACUCGCCCCCGGGAGAUUUUUUCCUCGAGCAA belongs 0.677. In the case of CUCUCGGUAGCCAAGUUGGUUAAAGGCGCUAGACUUUAAUUUAUCACUACGAAAUCUUGAGAUCGGGCGUUCGACUCGCCCCCGGGAGAUUUUUUCCUCGAGCAA it was 0.177. In the case of CUCUCGGUAGCCAAGUUGGUUAAAGGCGCAAGACUUUAAUUUAUCACUACGAAAUCUUGAGAUCGGGCGUUCAACUCGCCCCCGGGAGAUUUUUUCCUCGAGCAA it was 0.325. As for CUCUCGGUAGCCAAGUUGGUUAAAGGCGCAAGACUUUAAUUUAUCACUACGAAAUCUUGAGAUCAGGCGUUCGACUCGCCCCCGGGAGAUUUUUUCCUCGAGCAA, the nonsense suppression amounted to 0.12. In the case of CUCUCGGUAGCCAAGUUGGUGUAAGGCGCAAGACUUUAAUUUAUCACUACGAAAUCUUGAGAUCGGGCGUUCGACUCGCCCCCGGGAGGUUUUUUCCUCGAGCAA it was 0.0399; in that of CUCUCGGUAGCCAAGUUGGUGUAAGGCGCAAGACUUUAAUUUAUCACUACGAAAUCUUGAGAUCGGGCGUUCGAAUCGCCCCCGGGAGAUUUUUUCCUCGAGCAA, 1.06; in that of CUCUCGGUAGCCAAGUUGGUGUAAGGCGCAAGACUUUAAUUUAUCACUACGAAAUCUUGAGAUCGGGCGUUCGAGUCGCCCCCGGGAGAUUUUUUCCUCGAGCAA, 1.05. To CUCUCGGUAGCCAAGUUGGUGUAAGGCGCAAGACUUUAAUUUAUCACUACGAAAUCUUGAGAUCGCGCGUUCGACUCGCCCCCGGGAGAUUUUUUCCUCGAGCAA belongs not above 0.026. In the case of CUCUCGGUAGCCAAGUUGGUUAAAGGCGCAAGACUUUAAUUUAUCACUACGAAAUCUUGAGAUCGGGCGUUCGACUCGCCCCCGGGAGAUUUUUUCCUCGAGCAA it was 1.13; in that of CUCUCGGUAGCCAAGUUGGUUCAAGGCGCAAGACUUUAAUUUAUCACUACGAAAUCUUGAGAUCGGGCGUUCGACUCGCCCCCGGGAGAUUUUUUCCUCGAGCAA, 1.

As for CUCUCGGUAGCCAAGUUGGUGUAAGGCGCAAGACUUUAAUUUAUCACUACGAAAUCUUGAGAUCGGGCGUUUGACUCGCCCCGGGGAGAUUUUUUCCUCGAGCAA, the nonsense suppression is not above 0.026.

Take CUCUCGGUAGCCAAGUUGGUUAAAGGCGCAAGACUUUAAUUUAUCACUACGAAAUCUUGAGAUCGGGCGUUCGAUUCGCCCCCGGGAGAUUUUUUCCUCGAGCAA: the nonsense suppression worked out at 1.15. In the case of CUCUCGGUAGCCAAGUUGGUGUAAGGCGCAAGACUUUAAUUUAUCACUACGAAAUCUUGAGAUCGGGCUUUCGACUCGCCCCCGGGAGAUUUUUUCCUCGAGCAA it was not above 0.026; in that of CUCUCGGUAGCCAAGUUGGUGUAAGGCGCAAGACUUUAAUUUAUCACUACGAAAUCUUGAGAUCGGGCGUUCGACUCUCCCCCGGGAGAUUUUUUCCUCGAGCAA, 0.034; in that of CUCUCGGUAGCCAAGUUGGUGUAAGGCGCAAGACUUUAAUUUAUCACUACGAAAUCUUGAAAUAGGGCGUUCGACUCGCCACCGGGAGAUUUUUUCCUCGAGCAA, not above 0.026. With CUCUCGGUAGCCAAGUUGGUUAAAGGCGCAAGACUUUAAUUUAUCACUACGAAAUCUUGAGAUCGGGCGUUCGACUCGCCCCCGGUAGAUUUUUUCCUCGAGCAA, the nonsense suppression came out at 0.033. In the case of CUCUCGGUAGCCAAGUUGGUGUAAGGCGCAAGACUUUAAUUUAUCACUACGAAAUCUUGAGAUCGGUCGUACGACUCGCCCCCGGGAGAUUUUUUCCUCGAGCAA it was not above 0.026; in that of CUCUCGGUAGCCAAGUUGGUGUAAGGCGUAAGACUUUAAUUUAUCACUACGAAAUCUUGAGAUCGGGCGUUCGACUCGCCCCCGGGAGAUUUUUUCCUCGAGCAA, 0.809. For the variant CUCUCGGUAGCCAAGUUGGUUAAAGGCGCAAGACUUUAAUUUAUCACUACGAAAUCUUGACAUCGGGCGUUCGACUCGCCCCCGGGAGAUUUUUUCCUCGAGCAA, the nonsense suppression stood at 0.203. As to CUCUCGGUAGCCAAGUUGGUGGAAGGCGCAAGACUUUAAUUUAUCACUACGAAAUCUUGAGAUCGGGCGUUCGACUCGCCCCCGGGAGAUUUUUUCCUCGAGCAA, the nonsense suppression came to 0.571. As for CUCUCGGUAGCCAAGUUGGUGCAAGGCGCAAGACUUUAAUUUAUCACUACGAAAUCUUGAGAUCGGGCGUUCGACUCGCCCCCGGGAGAUUUUUUCCUCGAGCAA, the nonsense suppression was determined as 1.09. In the case of CUCUCGGUAGCCAAGUUGGUGUAAGGCGCAAGACUUUAAUUUAUCACUACGAAAUCUUGAGAUCGGGCGUUCUACUCGCCCCCGGGAGAUUUUUUCCUCGAGCAA it was 0.026.
